Laboratory results reported in ChEMBL document CHEMBL3112476, “Inhibition of IκB kinase-β and IκB kinase-α by heterocyclic adamantyl arotinoids” (Bioorg Med Chem, 2014).

Columns and labels:
[1] = biological target: T1, Retinoic acid receptor alpha (Homo sapiens) (UniProt P10276); assay: Agonist activity at Gal4-fused RARalpha (unknown origin) transfected in HEK293 cells assessed as induction of transcriptional activity at 4 uM after 6 hrs by luciferase/beta-galactosidase reporter gene assay relative to control; assay type: cell-based
T1 sequence (whole entry): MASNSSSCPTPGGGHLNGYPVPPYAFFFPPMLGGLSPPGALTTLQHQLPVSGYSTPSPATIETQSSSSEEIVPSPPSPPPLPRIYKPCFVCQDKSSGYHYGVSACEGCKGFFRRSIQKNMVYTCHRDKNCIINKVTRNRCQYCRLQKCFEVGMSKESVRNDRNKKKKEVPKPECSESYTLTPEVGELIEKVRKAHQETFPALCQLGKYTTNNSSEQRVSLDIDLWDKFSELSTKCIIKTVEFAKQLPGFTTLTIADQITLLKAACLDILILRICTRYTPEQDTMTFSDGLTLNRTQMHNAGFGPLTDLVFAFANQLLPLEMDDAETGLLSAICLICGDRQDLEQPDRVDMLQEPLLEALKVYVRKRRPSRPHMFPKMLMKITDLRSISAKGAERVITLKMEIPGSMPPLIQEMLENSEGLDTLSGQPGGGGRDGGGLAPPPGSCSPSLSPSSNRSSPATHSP
In short: (§1)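 Gal4-RARα or Gal4-RXRα (10 ng) plus 2 ng β-galactosidase vector, calcium phosphate transfection into HEK-293 cells carrying a 5×UAS luciferase reporter. After 16 h, cells were washed and given 5% charcoal-treated FBS medium, then rested 2 h. Stimulation was with 4 µM compound or 0.1% DMSO; controls were 1 µM atRA (RARα) or 1 µM CD3254 (RXRα). Harvest was at 6 h (RARα) or 24 h (RXRα). Luciferase/β-gal ratio was expressed as fold over unstimulated cells. Data: 2 experiments, triplicate.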

[2] = biological target: T2, Retinoic acid receptor RXR-alpha (Homo sapiens) (UniProt P19793); assay: Agonist activity at recombinant GST-tagged RXRalpha LBD (unknown origin) assessed as induction of biotinylated SRC-1-676-700 coactivator recruitment after 4 hrs by TR-FRET assay
T2 sequence (whole entry): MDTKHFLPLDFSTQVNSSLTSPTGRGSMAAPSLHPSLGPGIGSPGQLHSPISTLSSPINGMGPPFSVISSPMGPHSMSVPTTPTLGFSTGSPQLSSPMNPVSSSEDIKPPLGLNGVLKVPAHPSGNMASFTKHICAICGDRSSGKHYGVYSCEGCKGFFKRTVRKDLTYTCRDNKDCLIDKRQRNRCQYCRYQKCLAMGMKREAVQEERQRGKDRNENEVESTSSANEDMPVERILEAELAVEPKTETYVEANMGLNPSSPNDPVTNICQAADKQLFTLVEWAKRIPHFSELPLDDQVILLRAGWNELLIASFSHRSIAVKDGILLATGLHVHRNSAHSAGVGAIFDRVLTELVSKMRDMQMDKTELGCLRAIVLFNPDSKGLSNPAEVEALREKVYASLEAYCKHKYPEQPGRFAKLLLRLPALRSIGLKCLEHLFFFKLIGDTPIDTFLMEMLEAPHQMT
In short: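 5 nM GST-RXRα LBD was incubated with 150 nM biotin-SRC-1 676-700 peptide at room temperature in binding buffer (25 mM Hepes pH 7.4, 100 mM NaCl, 0.025% BSA, 5% glycerol, 0.005% Tween-20, 2.5 mM DTT; ≤1% DMSO). Detection used 2 nM Eu-anti-GST plus 37.5 nM streptavidin-allophycocyanin. The 665/615 nm ratio was read at 4 h and expressed as Delta F% versus no-receptor control.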

[3] = biological target: T2, Retinoic acid receptor RXR-alpha (Homo sapiens); assay: Agonist activity at recombinant GST-tagged RXRalpha LBD (unknown origin) assessed as induction of fluorescein labeled D22 coactivator recruitment after 4 hrs by TR-FRET assay
In short: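 5 nM GST-RXRα LBD was incubated with 150 nM fluorescein-D22 peptide at room temperature in Hepes pH 7.4 binding buffer (≤1% DMSO), with 2 nM Tb-anti-GST antibody. The 520/495 nm TR-FRET ratio was read after 4 h and reported as Delta F% relative to samples lacking receptor.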

[4] = biological target: T2, Retinoic acid receptor RXR-alpha (Homo sapiens); assay: Agonist activity at Gal4-fused RXRalpha (unknown origin) transfected in HEK293 cells assessed as induction of transcriptional activity at 4 uM after 24 hrs by luciferase/beta-galactosidase reporter gene assay relative to CD3254; assay type: cell-based; in short: as §1

Row | Compound | fold change (FC) [1] | Activity [2] | Activity [3] | max activation [4] [%]
1 | COCCOCOc1cc(C)c(-c2ccc(/C=C/C(=O)O)cc2Cl)cc1C12CC3CC(CC(C3)C1)C2 | 1.8 | Dose-dependent effect | Dose-dependent effect | 
2 | COCCOCOc1cc(C)c(-c2ncc(/C=C/C(=O)O)nc2OC)cc1C12CC3CC(CC(C3)C1)C2 | 0.8 |  |  | 
3 | COCCOCOc1cc(C)c(-c2ncc(/C=C/C(=O)O)s2)cc1C12CC3CC(CC(C3)C1)C2 | 1.9 |  |  | 
4 | COCCOCOc1ccc(-c2ncc(/C=C/C(=O)O)nc2OC)cc1C12CC3CC(CC(C3)C1)C2 | 1.1 |  |  | 
5 | Cc1cc(O)c(C23CC4CC(CC(C4)C2)C3)cc1-c1ccc(/C=C/C(=O)O)cc1Cl |  | Dose-dependent effect | Dose-dependent effect | 
6 | COCCOCOc1cc(C)c(-c2ccc(CC(=O)O)cc2Cl)cc1C12CC3CC(CC(C3)C1)C2 | 1.3 | Dose-dependent effect | Dose-dependent effect | 
7 | COCCOCOc1ccc(-c2ncc(-c3ccc(C(=O)O)cc3)nc2OC)cc1C12CC3CC(CC(C3)C1)C2 | 1.1 |  |  | 
8 | COCCOCOc1cc(C)c(-c2ccc3cc(C(=O)O)ccc3c2Cl)cc1C12CC3CC(CC(C3)C1)C2 |  | Dose-dependent effect | Dose-dependent effect | 
9 | COCCOCOc1ccc(-c2ncc(/C=C/C(=O)O)s2)cc1C12CC3CC(CC(C3)C1)C2 | 1 |  |  | 
10 | COCCOCOc1ccc(-c2ncc(-c3ccc(C(=O)O)cc3)s2)cc1C12CC3CC(CC(C3)C1)C2 | 1.2 |  |  | 21
11 | O=C(O)/C=C/c1cnc(-c2ccc(O)c(C34CC5CC(CC(C5)C3)C4)c2)s1 | 1.1 |  |  | 
12 | COc1nc(-c2ccc(C(=O)O)cc2)cnc1-c1ccc(O)c(C23CC4CC(CC(C4)C2)C3)c1 | 1.9 |  |  | 
13 | Cc1cc(O)c(C23CC4CC(CC(C4)C2)C3)cc1-c1ncc(/C=C/C(=O)O)s1 | 1 |  |  | 
